Measured values collected from several papers.
Each line is one published result; the experiments were not run side by side.

SMILES	tested on	assay	test system	setting	quantity	result
O=c1c2ccccc2[se]n1-c1ccccc1	HEK293	cell growth or viability, MTT	–	125 µM, 72 h	inhibition	43%
CCCCCCCc1cc(=O)c2ccccc2[nH]1	HEK293	cell growth or viability	–	–	IC50	> 10 µM
c1ccc(-c2ccc(C(c3ccccc3)n3ccnc3)cc2)cc1 (stereo not shown)	Vesicular stomatitis virus	viral entry, inhibitor	Vero C1008	pseudovirus	IC50	30 to 40 µM
Cc1cccc2c(CNCC3(N4CCCC4)COC3)c[nH]c12	T98G	cell growth or viability	–	30 µM, 48 h	viability	34.1%
Oc1cccc(C2CCCN(CCc3c[nH]c4ccccc34)C2)c1 (stereo not shown)	HEK293	cell growth or viability	–	–	IC50	> 10 µM
Cc1ccc(-c2nc3ccc(C)cn3c2CC(=O)N(C)C)cc1	Mycobacterium avium	microbial growth	–	6 days	MIC	> 50 µM
N.N.[Cl][Pt][Cl]	SK-MEL-28	cell growth or viability, resazurin	–	dark	EC50	3.12 µM
CNCCN(C)C(=O)Oc1c(Br)c(C)nc(C)c1-c1ccc(Oc2ccc(OC(F)(F)F)cc2)cc1	HEK293	cell growth or viability	–	–	IC50	> 10 µM
Cc1ccc2c(CNCC3(N4CCCC4)COC3)c[nH]c2c1	GBM6	cell growth or viability	–	30 µM, 48 h	viability	60.6%
CNCCCN(C)C(=O)Oc1c(Br)c(C)nc(C)c1-c1ccc(Oc2ccc(OC(F)(F)F)cc2)cc1	HEK293	cell growth or viability	–	–	IC50	> 10 µM
CO[C@H]1/C=C/O[C@@]2(C)Oc3c(C)c(O)c4c(O)c(c(/C=N/N5CCN(C)CC5)c(O)c4c3C2=O)NC(=O)/C(C)=C\C=C\[C@H](C)[C@H](O)[C@@H](C)[C@@H](O)[C@@H](C)[C@H](OC(C)=O)[C@@H]1C	Mycolicibacterium phlei	microbial growth	–	–	MIC	0.03 µg/mL
[H]/N=C(/N)N[C@H]1[C@H](O)[C@@H](O)[C@H](O[C@@H]2O[C@@H](C)[C@](O)(C=O)[C@H]2O[C@@H]2O[C@@H](CO)[C@H](O)[C@@H](O)[C@@H]2NC)[C@@H](N/C(N)=N\[H])[C@@H]1O	Mycobacterium avium	microbial growth	ATCC25291	–	MIC	12.5 µg/mL
C#C[C@]1(O)CC[C@H]2[C@@H]3CCc4cc(O)ccc4[C@H]3CC[C@@]21C	Vesicular stomatitis virus	viral entry, inhibitor	Vero C1008	pseudovirus	IC50	25 to 70 µM
